Bioassay records: PubChem, several laboratories
Hits are enriched below; roughly 2.2% of the tested compounds scored in any of these assays.
Exocytosis inh – lytic granule exocytosis inhibition; TALL-104 LAMP-1 surface exposure, flow cytometry; cells stimulated with thapsigargin and PMA; hit rate 0.66% among 360,000; AID 651702; inhibition, % at 10 µM;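 active = inhibition above about 55%, limit read from the data; inconclusive = no clear call, values can overlap the other calls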
CSN deneddyl inh – CSN deneddylation inhibition; hit rate 0.38% among 360,000; inhibition, % at 12.5 µM; Purified CSN, SCF-Nedd8-OG deneddylation, fluorescence polarization; Q92905;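 active = pattern-corrected inhibition above about 35%, with an unprinted fluorescence ratio check between 0.5 and 1.5, limit read from the data, passing the limit was not always enough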;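 note: 0% = enzyme with substrate and 100% = substrate without enzyme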
Target sequence (Q92905 whole entry, looked up, one chain of several): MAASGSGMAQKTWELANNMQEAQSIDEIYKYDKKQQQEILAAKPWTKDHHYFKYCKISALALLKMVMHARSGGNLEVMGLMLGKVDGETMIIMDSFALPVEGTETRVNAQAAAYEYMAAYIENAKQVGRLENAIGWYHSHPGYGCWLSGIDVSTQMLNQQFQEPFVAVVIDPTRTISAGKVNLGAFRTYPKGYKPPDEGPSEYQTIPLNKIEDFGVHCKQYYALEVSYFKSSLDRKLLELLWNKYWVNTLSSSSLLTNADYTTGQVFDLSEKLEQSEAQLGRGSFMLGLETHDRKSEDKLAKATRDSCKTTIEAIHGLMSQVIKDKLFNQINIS
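assay system = purified human Csn5 enzyme expressed in HEK293T cells | amount = 0.24 nM enzyme | buffer or medium = Tris/NaCl/DTT buffer, pH 7.5 | reagent = 10 nM SCFSkp2-Nedd8OG | compound = one concentration, 12.5 µM, 0.25% DMSO | times = 90 min reaction at room temperature | signal = FP | read-out basis = % inhibition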
HNF4A DNA FP – change in binding of human HNF4 alpha to DNA. P41235. HNF4a-FITC DNA binding, fluorescence polarization, 1 h. activity change, % at 10 µM. hit rate 0.3% among 360,000. AID 1224865; in the data active = activity change above about 30%, passing the limit was not always enough
Myeloid diff 2 – compounds promoting myeloid differentiation. ER-HoxA9 myeloid progenitors, lysozyme-GFP differentiation, flow cytometry. calls only at 10 µM. hit rate 1% among 360,000. AID 624256;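 active = normalized GFP-positive differentiation at or above the plate's own cutoff, the solvent-only control mean plus 3 SD; inconclusive = no clear call, values can overlap the other calls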;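 note: cells exposed to compound for four days before flow analysis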
CSN5 deneddyl – validation of inhibitors of human CSN-mediated cullin deneddylation; Csn5 deneddylation of SCF-Nedd8OG, fluorescence polarization, 90 min; shares compounds with CSN deneddyl inh; hit rate 62% among 540; inhibition, % at 16.6 µM; in the data active = inhibition above about 50%;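 note: 0% = DMSO with enzyme and 100% = no enzyme wells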
MMP-2 counter – counter-screen for CSN deneddylation inhibitors: human MMP-2 inhibition | shares compounds with CSN deneddyl inh | recombinant MMP-2, FRET substrate fluorescence, 60 min | inhibition, % at 16.6 µM | hit rate 33% among 540;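 active = corrected plate-normalized z-score of 5 or more, or -5 or less, or inhibition of 15% or more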;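 note: plate controls were DMSO wells with enzyme for no effect and buffer wells lacking MMP-2 for full effect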
Thrombin counter – thrombin (bovine) inhibition, counter-screen for CSN hits | shares compounds with CSN deneddyl inh | bovine thrombin cleavage of Ub4-pepOG, fluorescence polarization | inhibition, % at 16.6 µM | hit rate 49% among 540;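 active = inhibition at or above a set limit, with a fluorescence interference ratio between 0.5 and a set maximum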
HNF4a DNA conf – change in binding of human HNF4 alpha to DNA, retest; hit rate 99% among 210; shares compounds with HNF4A DNA FP; AID 1224897; HNF4A-FITC DNA binding, fluorescence polarization, 1 h; activity change, % at 12.5 µM; call rule not given here
* hit, by the source's call; i = inactive; ? = inconclusive; nt = not tested or not shown; + = active, no number; ! = repeats disagree.

SMILES	Exocytosis inh	CSN deneddyl inh	HNF4A DNA FP	Myeloid diff 2	CSN5 deneddyl	MMP-2 counter	Thrombin counter	others
N#CC1=C(N)SC(N)=C(C#N)C1c1ccnc2ccccc12	-1	45*	39*	i	135*	-16	30*
O=C(N/N=C/c1c(O)ccc2ccccc12)c1ccc(Br)o1	2	37*	13	?	66*	12	6
CCCCCCc1c(C)c2ccc(OCC(=O)N3CCC[C@H]3C(=O)O)c(C)c2oc1=O	-1	5	-1	i	nt	nt	nt
COc1ccccc1CNC(=O)COC(=O)c1cc(-c2ccco2)nc2ccccc12	-3	49*	-49	i	nt	12	6
CSc1nsc(/C=C/Nc2cccc(Cl)c2)c1C#N	-10	21	40*	+	nt	nt	nt	HNF4a DNA conf=41*
N#C/C(=C/c1ccc(N2CCOCC2)o1)C(=O)NC1CCCCC1	-1	103*	172	i	120*	-5	88*
O=C(COC(=O)c1cccc(F)c1)NC(=O)NCc1ccccc1	-6	-4	0	i	nt	nt	nt
COc1ccccc1-n1cnc2c(c1=O)c1nc3ccccc3nc1n2-c1ccc(C)cc1	1	47*	15	i	99*	5	3
CCOC(=O)Cc1csc(SCC(=O)c2c(N)n(CC(C)C)c(=O)n(C)c2=O)n1	-5	0	8	i	nt	nt	nt
COCC(=O)Nc1ccc2c(c1)[C@@H]1C[C@H](CC(=O)OC)O[C@@H](CO)[C@@H]1O2	-4	1	3	i	nt	nt	nt
COC(=O)c1cc(C)nc2c1C(=O)C(=O)C=C2N1CCOCC1	-6	45*	3	?	28	2	-36
CC(=O)NC(CC(=O)OC(C)C(=O)Nc1ccc(Cl)cn1)c1ccccc1 (centres undefined)	-8	-1	-1	i	nt	nt	nt
COc1ccccc1N(CC(=O)NCc1ccco1)S(=O)(=O)c1ccc(C)cc1	1	44*	-25	i	62*	28*	6
COc1ccc(CCn2c(N)c(C(=O)NCc3ccco3)c3nc4ccccc4nc32)cc1OC	1	38*	9	?	96*	5	-15
CCOc1cc(/C=C2/SC(=S)N(Cc3ccccc3)C2=O)ccc1O	-9	42*	38*	+	59*	-3	85*
CC(O)CC(=O)OC[C@]12CC[C@H]3[C@@](C)(CC[C@H]4C(C)(C)CCC[C@]34C)[C@@H]1CC(C1=CC(=O)OC1O)O2 (some centres undefined)	56*	46*	-6	i	31	2	-4
O=C1NC(=Nc2ccc3ccccc3c2)S/C1=C/c1ccco1	1	67*	11	i	85*	4	18*
Cc1ccc(-n2ncc(N(C)C)c(Cl)c2=O)cc1	0	-1	-1	i	nt	nt	nt
CCOC(=O)C1=CCN(S(=O)(=O)c2ccc(F)cc2)C1c1cccc(C)c1 (centres undefined)	-2	-6	3	i	nt	nt	nt
CC(=O)Oc1ccc(C(=O)Cc2ccc3ccccc3n2)c(O)c1C	-1	21	38*	i	nt	nt	nt	HNF4a DNA conf=50*
CSc1ccc(C2C(C#N)=C(N)Oc3c2ccc(=O)c2c(C)oc(C)c32)cc1 (centres undefined)	0	49*	31	i	95*	4	15
C#CCN1C(C)=CC(=O)[C@@H](O)[C@H]1c1ccccc1Br	28	-1	-2	i	nt	nt	nt
N#Cc1ccccc1NC(=O)CN1CCOCC1	2	-5	3	i	nt	nt	nt
CCCCOCC(O)Cn1c(C)nc2ccccc21 (centres undefined)	-2	1	-1	i	nt	nt	nt
Cc1c2cnn(CC(=O)Nc3c(F)c(F)cc(F)c3F)c(=O)c2c(C)n1Cc1ccccc1F	1	62*	-53	i	2	7	13
SMILES	Exocytosis inh	CSN deneddyl inh	HNF4A DNA FP	Myeloid diff 2	CSN5 deneddyl	MMP-2 counter	Thrombin counter	others
CN(C)c1ccc(/C=C2\SC(N3CCCCC3)=NC2=O)cc1	2	84*	118	i	63*	2	78*
Cc1ccc(S(=O)(=O)/N=C2/NC(=O)/C(=C\c3cc(Br)cc(Br)c3O)S2)cc1	-21	147*	80*	i	-72	-80*	-84
O=C(Nc1cccc(-c2nc3ccccc3[nH]2)c1)c1cccc(NC(=O)c2ccco2)c1	2	57*	17	i	25	9	-9
CCOC(=O)c1[nH]cnc1C(=O)N1CCN(C(=O)OC(C)(C)C)CC1	12	0	-3	i	nt	nt	nt
Nc1ccc2c(c1)C(=O)C(=O)c1ccccc1-2	51	51*	2	?	nt	5	-26
Cc1ccc[n+](C2C(c3ccc([N+](=O)[O-])cc3)C(C#N)=C([S-])NC2(O)C2CC2)c1 (centres undefined)	0	11	-2	i	nt	nt	nt
CC(C)N(C(=O)[C@H]1C[C@H](CC(=O)NCc2ccco2)C(=O)N2CCc3c([nH]c4ccc(Cl)cc34)[C@]12C)C(C)C	31	-1	-3	i	nt	nt	nt
O=C(OCc1ccccc1)/C(=C/c1cccc(Br)c1)NC(=O)c1ccco1	3	-1	-2	i	nt	nt	nt
O=C1NC(=O)/C(=C/c2ccc(-c3cccc([N+](=O)[O-])c3)o2)S1	9	31	-29	i	nt	nt	nt
O=C(CSc1nc(-c2ccc(F)cc2)nc2c1Cc1ccccc1O2)Nc1ccc(C(=O)O)cc1	-2	26	-77	i	nt	nt	nt
CCOC(=O)[C@]12CCC=C1N(Cc1ccc3c(c1)OCO3)C(=O)[C@H](CC(=O)NCC1CCCCC1)C2	-8	1	4	i	nt	nt	nt
COc1ccc(N=C2NC(=O)/C(=C\C=C\c3ccco3)S2)cc1	0	46*	-19	i	84*	14	4
C=CCNC(=O)N1CCCC(N2CCN(c3ccccc3OC)CC2)C1 (centres undefined)	9	0	-1	i	nt	nt	nt
Cc1nc2nc(C)c(NS(=O)(=O)c3ccc(C4CCCCC4)cc3)c(=O)n2[nH]1	16	-2	0	i	nt	nt	nt
CCOc1c2ccc(C(=O)NCCCCc3ccccc3)cc2nn1C	2	1	1	i	nt	nt	nt
NS(=O)(=O)c1cc(C(=O)NC2CCSc3ccccc32)ccc1Cl (centres undefined)	-6	64*	-77	i	21	13	49*
CCn1cc(C(=O)NCc2ccco2)c(=O)c2cc(S(=O)(=O)N3CCC(C)CC3)ccc21	1	3	-3	i	nt	nt	nt
COC(=O)c1ccc(C(=O)N2CCCC(N3CCN(c4ccc(F)cc4)CC3)C2)nc1 (centres undefined)	-16	-5	-5	i	nt	nt	nt
